Experimental findings from ChEMBL document CHEMBL3352222, “2-Hexylthio-β,γ-CH2-ATP is an effective and selective NTPDase2 inhibitor” (J Med Chem, 2014) are described below.

Data set [1] addresses T1, NTPDase1 (ectonucleoside triphosphate diphosphohydrolase 1) (Homo sapiens, UniProt P49961).
T1 sequence (P49961 whole entry): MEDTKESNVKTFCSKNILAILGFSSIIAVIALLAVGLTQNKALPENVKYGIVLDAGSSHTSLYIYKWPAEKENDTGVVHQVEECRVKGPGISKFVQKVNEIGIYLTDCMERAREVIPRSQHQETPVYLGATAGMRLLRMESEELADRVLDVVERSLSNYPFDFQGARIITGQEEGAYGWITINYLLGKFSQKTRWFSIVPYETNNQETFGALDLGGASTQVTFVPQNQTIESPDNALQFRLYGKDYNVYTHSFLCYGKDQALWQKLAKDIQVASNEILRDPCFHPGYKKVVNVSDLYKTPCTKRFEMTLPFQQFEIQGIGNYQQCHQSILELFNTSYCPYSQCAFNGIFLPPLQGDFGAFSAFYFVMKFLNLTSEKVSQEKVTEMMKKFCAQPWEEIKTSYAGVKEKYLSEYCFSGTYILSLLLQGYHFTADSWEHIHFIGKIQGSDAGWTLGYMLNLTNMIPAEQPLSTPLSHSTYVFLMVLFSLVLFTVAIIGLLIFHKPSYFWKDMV
Put plainly: Stability assessed as human NTPDase1-mediated compound hydrolysis. Format: ADME. The note with it: human NTPDase1 enzyme, read-out: Drug degradation. The procedure, abridged: (§1)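 Each analogue offered as substrate to recombinant human NTPDase (COS-7 transfected cell protein extracts) at 37 °C, pH 7.4 Ca2+/Tris medium, 15 min; Pi released measured by malachite green at 630 nm; hydrolysis expressed relative to ATP set as 100%; mean ± SD of three independent experiments, each in duplicate.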

Data set [2] deals with T2, NTPDase2 (ectonucleoside triphosphate diphosphohydrolase 2) (Homo sapiens, UniProt Q9Y5L3).
T2 sequence (Q9Y5L3 whole entry): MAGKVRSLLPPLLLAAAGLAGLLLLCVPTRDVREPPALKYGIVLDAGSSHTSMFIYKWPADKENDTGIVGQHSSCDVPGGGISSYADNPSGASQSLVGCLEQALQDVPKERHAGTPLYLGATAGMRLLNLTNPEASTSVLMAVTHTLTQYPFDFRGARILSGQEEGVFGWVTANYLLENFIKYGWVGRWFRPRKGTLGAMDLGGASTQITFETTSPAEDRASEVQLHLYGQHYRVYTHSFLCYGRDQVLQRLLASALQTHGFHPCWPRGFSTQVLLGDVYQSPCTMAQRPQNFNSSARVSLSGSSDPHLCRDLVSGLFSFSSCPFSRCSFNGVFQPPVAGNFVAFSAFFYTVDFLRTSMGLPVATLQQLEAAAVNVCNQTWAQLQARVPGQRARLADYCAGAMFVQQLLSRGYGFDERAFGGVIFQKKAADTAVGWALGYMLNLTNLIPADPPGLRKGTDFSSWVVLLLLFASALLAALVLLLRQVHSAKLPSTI
As to the kind of experiment: Stability assessed as human NTPDase2-mediated compound hydrolysis. The note with it: human NTPDase2 enzyme, read-out: Drug degradation. Format: ADME. The method in brief:
as §1

Data set [3] addresses T3, NTPDase3 (ectonucleoside triphosphate diphosphohydrolase 3) (Homo sapiens, UniProt O75355).
T3 sequence (O75355 whole entry): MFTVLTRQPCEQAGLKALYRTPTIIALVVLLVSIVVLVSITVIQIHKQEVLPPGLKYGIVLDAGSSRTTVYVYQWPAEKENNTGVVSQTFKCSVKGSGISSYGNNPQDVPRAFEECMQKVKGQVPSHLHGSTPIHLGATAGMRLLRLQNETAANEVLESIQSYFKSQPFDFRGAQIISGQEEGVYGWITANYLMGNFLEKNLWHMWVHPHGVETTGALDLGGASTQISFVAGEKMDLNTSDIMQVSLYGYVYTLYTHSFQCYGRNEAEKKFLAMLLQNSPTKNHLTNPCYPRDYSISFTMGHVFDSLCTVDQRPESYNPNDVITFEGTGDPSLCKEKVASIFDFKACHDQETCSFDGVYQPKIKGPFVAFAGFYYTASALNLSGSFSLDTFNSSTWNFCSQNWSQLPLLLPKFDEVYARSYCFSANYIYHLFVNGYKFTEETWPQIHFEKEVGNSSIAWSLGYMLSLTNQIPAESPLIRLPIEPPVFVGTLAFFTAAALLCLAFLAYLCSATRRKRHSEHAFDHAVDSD
As to the kind of experiment: Stability assessed as human NTPDase3-mediated compound hydrolysis. The format is ADME. The note with it: human NTPDase3 enzyme, read-out: Drug degradation. The procedure, abridged: as §1

A short description of data set [4]: Stability assessed as human compound hydrolysis. The note with it: read-out: Drug degradation.
For data set [5], the target named is T4, Ectonucleoside triphosphate diphosphohydrolase 2 (Homo sapiens) (UniProt Q9Y5L3).
T4 sequence (whole entry): T2 sequence (Q9Y5L3 whole entry)
Put plainly: Inhibition of recombinant human NTPDase2 transfected in COS-7 cells using ATP substrate at 100 uM relative to control. Format: cell-based. The procedure, abridged: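 Extracts of COS-7 cells expressing human NTPDase2, preincubated 3 min at 37 °C in 5 mM CaCl2/80 mM Tris pH 7.4; ATP and compound both 100 μM; stopped at 15 min with malachite green, Pi at 630 nm; ATP alone set as 100%; mean ± SD of three experiments in triplicate.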

Data set [6] concerns the target T5, Ectonucleotide pyrophosphatase/phosphodiesterase family member 1 (Homo sapiens) (UniProt P22413).
T5 sequence (whole entry): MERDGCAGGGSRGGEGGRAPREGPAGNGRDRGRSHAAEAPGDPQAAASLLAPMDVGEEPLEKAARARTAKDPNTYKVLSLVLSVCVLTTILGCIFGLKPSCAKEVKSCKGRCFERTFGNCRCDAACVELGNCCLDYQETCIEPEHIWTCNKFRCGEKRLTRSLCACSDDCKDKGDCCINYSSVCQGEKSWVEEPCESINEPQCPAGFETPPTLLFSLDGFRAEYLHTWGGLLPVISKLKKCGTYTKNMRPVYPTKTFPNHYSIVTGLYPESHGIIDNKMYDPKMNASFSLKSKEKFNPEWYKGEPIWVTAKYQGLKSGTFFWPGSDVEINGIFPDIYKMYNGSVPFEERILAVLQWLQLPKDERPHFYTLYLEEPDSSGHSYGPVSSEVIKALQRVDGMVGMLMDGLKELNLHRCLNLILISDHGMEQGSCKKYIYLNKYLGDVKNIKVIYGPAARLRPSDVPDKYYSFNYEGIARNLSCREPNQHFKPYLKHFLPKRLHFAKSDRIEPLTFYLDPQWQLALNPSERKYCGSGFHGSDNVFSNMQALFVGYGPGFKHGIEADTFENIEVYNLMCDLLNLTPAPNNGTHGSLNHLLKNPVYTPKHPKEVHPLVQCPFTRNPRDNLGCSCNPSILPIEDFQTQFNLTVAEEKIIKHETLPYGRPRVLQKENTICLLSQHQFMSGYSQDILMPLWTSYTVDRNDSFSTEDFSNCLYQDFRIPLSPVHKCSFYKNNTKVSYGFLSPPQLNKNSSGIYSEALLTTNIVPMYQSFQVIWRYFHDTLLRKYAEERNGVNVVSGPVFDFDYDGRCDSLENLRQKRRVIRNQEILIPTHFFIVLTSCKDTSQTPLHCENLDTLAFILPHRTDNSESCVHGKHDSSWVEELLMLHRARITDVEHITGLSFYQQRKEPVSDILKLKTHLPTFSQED
Put plainly: Inhibition of human NPP1 using pNP-TMP substrate relative to control. The note with it: concentration not given here. The method in brief: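 Extract of COS-7 cells transfected with human NPP1, preincubated 3 min at 37 °C in 1 mM CaCl2, 140 mM NaCl, 5 mM KCl, 50 mM Tris pH 8.5; started with 100 μM pNP-TMP, compound 100 μM; p-nitrophenol read at 410 nm after 15 min; activity without compound = 100%; mean ± SD, three experiments in triplicate.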

For data set [7], the target named is 5'-nucleotidase (Homo sapiens) (UniProt P21589). Put plainly: Inhibition of AMPase activity of human ecto-5'-nucleotidase using AMP substrate relative to control. The note with it: concentration not given here. The procedure, abridged: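 Human ecto-5′-nucleotidase in protein extracts of transfected COS-7 cells; 3 min preincubation at 37 °C in 5 mM CaCl2/80 mM Tris pH 7.4 (or Tris-Ringer); started with 100 μM AMP, compound also 100 μM; stopped after 15 min with malachite green, Pi read at 630 nm; activity without compound set as 100%; mean ± SD, three experiments in triplicate.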

The target in data set [8] is T6, Ectonucleoside triphosphate diphosphohydrolase 2 (Homo sapiens, UniProt Q9Y5L3).
T6 sequence (Q9Y5L3 whole entry): T2 sequence (Q9Y5L3 whole entry)
Put plainly: Inhibition of recombinant human NTPDase2 transfected in COS-7 cells using ATP substrate. The format is cell-based.

Sequence of 5'-nucleotidase (Homo sapiens) (P21589 whole entry): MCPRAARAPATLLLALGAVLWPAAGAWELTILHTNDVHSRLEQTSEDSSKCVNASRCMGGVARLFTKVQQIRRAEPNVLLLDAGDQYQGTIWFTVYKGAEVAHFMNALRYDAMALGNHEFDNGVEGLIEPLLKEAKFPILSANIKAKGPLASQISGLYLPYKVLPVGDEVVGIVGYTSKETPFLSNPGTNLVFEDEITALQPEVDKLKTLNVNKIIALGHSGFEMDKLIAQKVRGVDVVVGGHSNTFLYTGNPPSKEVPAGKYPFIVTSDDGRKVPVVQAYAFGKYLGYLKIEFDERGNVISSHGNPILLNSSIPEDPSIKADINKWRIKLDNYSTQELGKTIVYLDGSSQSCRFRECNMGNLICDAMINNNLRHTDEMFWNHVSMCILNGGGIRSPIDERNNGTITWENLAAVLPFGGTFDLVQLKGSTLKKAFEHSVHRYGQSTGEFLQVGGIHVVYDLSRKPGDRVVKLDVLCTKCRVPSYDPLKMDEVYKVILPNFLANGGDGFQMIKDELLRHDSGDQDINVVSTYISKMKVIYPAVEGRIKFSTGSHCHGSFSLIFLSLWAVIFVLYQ

As to `CCCCCCSc1nc(N)c2nnn([C@@H]3O[C@H](COP(=O)(O)OP(=O)(O)OP(=O)(O)O)[C@@H](O)[C@H]3O)c2n1`, the results for the metabolised in data set [1] and in data set [2] were 44% and 11.5%, respectively.

Take `CN(C)c1ncnc2c1ncn2[C@@H]1O[C@H](COP(=O)(O)O)[C@@H](O)[C@H]1O`: the metabolised turned out to be 0% in data set [1], 0% in data set [2], 4% in data set [3] and 2% in data set [4].

With `CN(C)c1ncnc2c1ncn2[C@@H]1O[C@H](COP(=O)(O)OP(=O)(O)OP(=O)(O)O)[C@@H](O)[C@H]1O`, the metabolised in data set [1] is 74%; in data set [2] it was 73%.

For `CCN(CC)c1ncnc2c1ncn2[C@@H]1O[C@H](COP(=O)(O)OP(=O)(O)OP(=O)(O)O)[C@@H](O)[C@H]1O`, the metabolised turned out to be 22% in data set [1], 0% in data set [2], 2% in data set [3] and 20% in data set [4]. Further, the inhibition (usually how much of the control response was suppressed) in data set [5] came out at 42%.

On to `O=P(O)(O)OC[C@H]1O[C@@H](n2cnc3c(N(Cc4ccccc4)Cc4ccccc4)ncnc32)[C@H](O)[C@@H]1O`, for which the metabolised in data set [1] came out at 6%; in data set [2], 3%; in data set [3], 10%; in data set [4], 5%. In addition, the inhibition in data set [5] was 10%.

Take `O=P(O)(O)OP(=O)(O)OP(=O)(O)OC[C@H]1O[C@@H](n2cnc3c(N(Cc4ccccc4)Cc4ccccc4)ncnc32)[C@H](O)[C@@H]1O`: the metabolised in data set [1] amounted to 14%; in data set [2] it was 3%; in data set [3] it was 8%; in data set [4] it was 13%. For the same molecule, the inhibition in data set [5] was determined as 0%.

As for `CCCCCCSc1nc(N)c2ncn([C@@H]3O[C@H](COP(=O)(O)OP(=O)(O)CP(=O)(O)O)[C@@H](O)[C@H]3O)c2n1`, the metabolised in data set [1] came to 2.3%; in data set [2], 2.8%; in data set [3], 0.8%. The inhibition was 70% in data set [5], above 50% in data set [6] and 10% in data set [7]. Moreover, the IC50 (as a rule, the concentration that inhibits the measured activity by half) in data set [8] turned out to be 40 µM. Besides, the Ki (usually the equilibrium dissociation constant of an inhibitor or competing ligand from its target) in data set [8] came out at 21 µM.

In the case of `CNc1ncnc2c1ncn2[C@@H]1O[C@H](COP(=O)(O)OP(=O)(O)OP(=O)(O)O)[C@@H](O)[C@H]1O`, the metabolised came out at 87% in data set [1] and 77% in data set [2].

In the case of `Nc1ncnc2c1nnn2[C@@H]1O[C@H](COP(=O)(O)OP(=O)(O)OP(=O)(O)O)[C@@H](O)[C@H]1O`, the metabolised came out at 73% in data set [1] and 38.5% in data set [2].
